The record followed here is ChEMBL document CHEMBL1127529, “Antipsoriatic anthrones with modulated redox properties. 2. Novel derivatives of chrysarobin and isochrysarobin--antiproliferative activity and 5-lipoxygenase inhibition” (J Med Chem, 1994).

Data set [1] deals with Liposome. The data set is described as follows: Inhibition of 2,2'-azobis(2-aminopropane)hydrochloride (AAPH) induced lipid peroxidation in bovine brain phospholipid liposomes. The format is functional, subcellular, Bos taurus.
For data set [2], the system named is HaCaT. Nature of the data set: Antiproliferative activity against HaCaT cells. The format is functional, cell-based. Conditions: Homo sapiens. Summed up:
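HaCaT human keratinocytes were kept in DMEM with 10% FCS, penicillin and streptomycin at 37 °C under 8% CO2. After 48 h the cells were detached with trypsin/EDTA and counted by phase-contrast microscopy.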

The nature of data set [3]: Reducing activity against 2,2-diphenyl-1-picrylhydrazyl (DPPH) with equimolar compound. Format: functional. Summed up:
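Test compound and DPPH, each 10⁻⁴ M in acetone/PBS (1-1 v/v), mixed 1 mL + 1 mL. DPPH reduction followed spectrophotometrically at 516 nm. Reciprocal DPPH concentration plotted against time gave straight lines, and second-order rate constants (M⁻¹ s⁻¹) were taken from the slopes. Values are means, N = 3-6. Highly reactive compounds gave approximate values only.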

Data set [4] concerns the target T1, Polyunsaturated fatty acid 5-lipoxygenase (Homo sapiens, UniProt P09917).
T1 sequence (P09917 whole entry): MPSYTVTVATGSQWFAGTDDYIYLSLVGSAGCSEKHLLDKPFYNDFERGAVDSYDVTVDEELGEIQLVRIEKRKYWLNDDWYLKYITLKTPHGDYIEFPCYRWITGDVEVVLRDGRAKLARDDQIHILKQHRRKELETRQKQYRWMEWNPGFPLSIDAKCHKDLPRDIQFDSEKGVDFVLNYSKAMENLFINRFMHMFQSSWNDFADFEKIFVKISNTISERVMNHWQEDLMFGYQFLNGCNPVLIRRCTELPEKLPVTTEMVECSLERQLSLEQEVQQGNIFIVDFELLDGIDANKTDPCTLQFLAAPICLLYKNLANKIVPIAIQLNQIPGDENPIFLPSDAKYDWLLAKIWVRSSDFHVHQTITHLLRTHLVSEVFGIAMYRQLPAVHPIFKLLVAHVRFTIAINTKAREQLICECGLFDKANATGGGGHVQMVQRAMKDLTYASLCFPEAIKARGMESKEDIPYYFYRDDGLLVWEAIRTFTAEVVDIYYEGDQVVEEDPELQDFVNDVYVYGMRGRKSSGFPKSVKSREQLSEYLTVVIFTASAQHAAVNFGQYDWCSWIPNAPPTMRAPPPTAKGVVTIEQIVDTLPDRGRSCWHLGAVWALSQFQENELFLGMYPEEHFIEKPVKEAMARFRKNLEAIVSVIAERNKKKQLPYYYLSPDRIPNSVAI
The data set is described as follows: Inhibitory concentration against arachidonic acid 5-lipoxygenation. Format: functional. Summed up:
(§1)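 Bovine PMNL (10^7 cells/mL) were stimulated with Ca-ionophore. Compound was preincubated for 15 min at 37 °C.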

The nature of data set [5]: Partition coefficient (logP) (HPLC). Format: physicochemical. Conditions: octanol/water. The gist of the method: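 Reversed-phase HPLC with MeOH/water/HOAc (77-23-0.1) as eluant, adjusted to pH 5.5 with concentrated NH3.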
In data set [6] the target is T2, Arachidonate 5-lipoxygenase (Bos taurus, UniProt Q9BEG3).
T2 sequence (Q9BEG3 whole entry): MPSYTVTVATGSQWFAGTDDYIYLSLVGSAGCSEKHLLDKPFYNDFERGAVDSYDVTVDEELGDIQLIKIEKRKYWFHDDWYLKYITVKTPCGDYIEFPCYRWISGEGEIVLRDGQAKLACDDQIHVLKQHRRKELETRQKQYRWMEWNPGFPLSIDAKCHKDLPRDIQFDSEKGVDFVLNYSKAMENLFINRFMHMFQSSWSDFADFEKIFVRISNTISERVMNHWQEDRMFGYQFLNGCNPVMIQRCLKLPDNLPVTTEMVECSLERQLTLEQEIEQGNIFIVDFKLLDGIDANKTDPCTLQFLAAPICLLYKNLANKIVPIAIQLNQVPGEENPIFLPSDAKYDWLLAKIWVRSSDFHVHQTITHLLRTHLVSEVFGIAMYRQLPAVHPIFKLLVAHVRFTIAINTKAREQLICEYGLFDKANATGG
The data set is described as follows: Inhibition of 5-lipoxygenase in bovine polymorphonuclear leukocytes. The format is cell-based. Summed up: as §1

Data set [7] in a line: Deoxyribose degradation assay as hydroxy radical formation. Format: functional. The gist of the method:
(§2)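 2-Deoxy-D-ribose (2 mM) was incubated with FeCl3 (0.1 mM) and compound (75 μM) in KH2PO4-KOH buffer pH 7.4 (30 mM) for 2 h at 37 °C with shaking. TBA-reactive material was read at 532 nm. Result is µmol malondialdehyde per mmol deoxyribose.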

Data set [8] in a line: Deoxyribose degradation as a measure of hydroxy radical formation. Format: functional. The gist of the method:
as §2

For orientation: IC50 means the concentration needed to halve the response being measured. A lower IC50 goes with greater potency. For `O=C1c2c(O)cccc2Cc2cccc(O)c21` [ANTHRALIN], the values for the IC50 in data set [1], in data set [2] and in data set [4] were 79 µM, 200 nM and 7 µM, respectively. For the same molecule, the kDPPH in data set [3] is 24.2 M⁻¹ s⁻¹.

The term logP denotes the decadic logarithm of the partition coefficient of the neutral form, usually between octanol and water. The molecule `Cc1ccc(Cc2ccc3c(c2O)C(=O)c2c(O)cccc2C3)cc1` registered a kDPPH in data set [3] of 8.5 M⁻¹ s⁻¹. The same molecule came in with a logP in data set [5] of 6.04. Also, the IC50 in data set [6] was > 30 µM. Moreover, in data set [7], the DD (uM of MDA mM-1) was < 0.25.

As for `COc1c(OC)c(OC(C)=O)c2cc(Cl)ccc2c1OC(C)=O` [LONAPALENE], the IC50 in data set [1] was > 50 µM; in data set [2], 3200 nM. Besides, the DD (uM of MDA mM-1) in data set [7] was < 0.15.

In the case of `O=C1c2c(O)cccc2Cc2cc(Cc3ccc(O)cc3O)cc(O)c21`, the IC50 in data set [1] worked out at 16 µM; in data set [2], 500 nM; in data set [6] it was 7 µM. Further, the kDPPH in data set [3] was determined as 39.3 M⁻¹ s⁻¹. Further, the logP in data set [5] amounted to 3.67. The DD (uM of MDA mM-1) in data set [7] turned out to be 3.26.

As for `O=C1c2c(O)cccc2Cc2cc(Cc3ccc(O)cc3)cc(O)c21`, the IC50 was 14 µM in data set [1], 400 nM in data set [2] and > 30 µM in data set [6]. In data set [3], this molecule returned a kDPPH of 12.6 M⁻¹ s⁻¹. The molecule further showed a logP in data set [5] of 4.52. The same molecule came in with a DD (uM of MDA mM-1) in data set [7] of 0.27.

For `O=C(c1ccccc1)c1ccc2c(c1O)C(=O)c1c(O)cccc1C2`, the IC50 is 43 µM in data set [1], 1600 nM in data set [2] and 18 µM in data set [6]. In addition, the kDPPH in data set [3] is > 100 M⁻¹ s⁻¹. In data set [5], the logP was determined as 4.47. The molecule also had a DD (uM of MDA mM-1) in data set [8] of 2.68.

As for `O=C1c2c(O)cccc2Cc2ccc(CCCc3cc(O)c(O)c(O)c3)c(O)c21`, the IC50 in data set [1] worked out at 5 µM; in data set [2], 500 nM; in data set [6] it was 0.6 µM. Besides, the kDPPH in data set [3] was > 100 M⁻¹ s⁻¹. In data set [5], this molecule displayed a log partition coefficient (logP) of 3.96. The DD (uM of MDA mM-1) in data set [8] is 2.97.

As to `O=C1c2c(O)cccc2Cc2ccc(Cc3ccccc3O)c(O)c21`, the IC50 in data set [1] came out at 25 µM; in data set [2] it was 700 nM; in data set [6], 5 µM. The kDPPH in data set [3] was > 100 M⁻¹ s⁻¹. Also, the logP in data set [5] is 4.67. The molecule further yielded a DD (uM of MDA mM-1) in data set [8] of 0.35.
